According to ChEMBL document CHEMBL3124809, “Back pocket flexibility provides group II p21-activated kinase (PAK) selectivity for type I 1/2 kinase inhibitors” (J Med Chem, 2014):
Values after ≈ are worked out from the molar mass of the structure shown. Active and inactive are the calls of the source. The rule behind the calls is not given here.

What was measured:
[1] = molecular target: T1, Tyrosine-protein kinase JAK3 (Homo sapiens) (UniProt P52333); assay: Inhibition of JAK3 (unknown origin) at 1 uM
T1 sequence (whole entry): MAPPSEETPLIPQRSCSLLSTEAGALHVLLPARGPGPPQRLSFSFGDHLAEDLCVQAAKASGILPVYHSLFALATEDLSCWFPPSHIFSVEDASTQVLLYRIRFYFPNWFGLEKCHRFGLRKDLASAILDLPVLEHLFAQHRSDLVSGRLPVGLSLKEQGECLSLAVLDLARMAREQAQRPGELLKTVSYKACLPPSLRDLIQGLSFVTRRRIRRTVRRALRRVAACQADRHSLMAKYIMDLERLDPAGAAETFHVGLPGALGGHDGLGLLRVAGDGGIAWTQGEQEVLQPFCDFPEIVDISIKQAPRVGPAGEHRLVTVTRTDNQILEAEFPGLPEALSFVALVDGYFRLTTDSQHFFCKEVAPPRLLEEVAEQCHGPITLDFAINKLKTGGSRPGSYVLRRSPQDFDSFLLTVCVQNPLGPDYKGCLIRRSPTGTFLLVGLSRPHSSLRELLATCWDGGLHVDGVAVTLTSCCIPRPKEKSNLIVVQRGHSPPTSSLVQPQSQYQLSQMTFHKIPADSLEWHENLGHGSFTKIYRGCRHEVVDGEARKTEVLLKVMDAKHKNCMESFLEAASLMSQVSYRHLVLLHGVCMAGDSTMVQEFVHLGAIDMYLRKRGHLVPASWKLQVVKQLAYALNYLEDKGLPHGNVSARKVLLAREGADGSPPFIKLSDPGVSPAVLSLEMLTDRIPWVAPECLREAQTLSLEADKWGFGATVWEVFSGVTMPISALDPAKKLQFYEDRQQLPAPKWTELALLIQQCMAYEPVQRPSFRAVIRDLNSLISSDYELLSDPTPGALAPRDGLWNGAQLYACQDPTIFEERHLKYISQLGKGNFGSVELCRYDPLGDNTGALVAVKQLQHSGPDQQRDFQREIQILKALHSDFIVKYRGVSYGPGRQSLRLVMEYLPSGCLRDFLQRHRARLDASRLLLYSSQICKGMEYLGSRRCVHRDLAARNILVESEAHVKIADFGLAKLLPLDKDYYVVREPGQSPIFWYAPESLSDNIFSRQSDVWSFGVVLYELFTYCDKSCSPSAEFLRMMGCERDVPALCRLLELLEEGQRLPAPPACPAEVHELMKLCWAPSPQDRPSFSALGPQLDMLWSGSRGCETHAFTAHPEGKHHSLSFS

[2] = test system: MCF-10A; assay: Antiinvasive activity against human MCF10A cells harboring PIK3CA H1047R mutant assessed as complete wound closure at 0.1 to 50 uM after 40 hrs by matrigel assay; type: functional, cell-based
[3] = molecular target: T2, Serine/threonine-protein kinase PAK 6 (Homo sapiens, UniProt Q9NQU5); assay: Inhibition of PAK6 (unknown origin)
[4] = test system: MDA-MB-436; assay: Cytotoxicity against human MDA-MB-436 cells assessed as reduction in cell viability at 50 uM after 24 to 48 hrs by Celltiter-glo luminescence assay; type: functional, cell-based
Procedure, shortened: (§1)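 Cells sparsely plated in 96-well plates and allowed to adhere, then given DMSO or compound (0.1, 1, 10, 50 μM) for 24 and 48 h. Metabolically active cells quantified by CellTiter-Glo luminescence. MDA-MB-436 grown in DMEM/10% FBS; MCF10A PIK3CA (one endogenous H1047R allele) in DMEM/F12 with 5% horse serum, insulin, hydrocortisone.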

[5] = test system: MDA-MB-436; assay: Antiinvasive activity against human MDA-MB-436 cells assessed as reduction of wound density after 80 hrs by matrigel assay; type: functional, cell-based
[6] = molecular target: T3, Serine/threonine-protein kinase PAK 5 (Homo sapiens, UniProt Q9P286); assay: Inhibition of PAK5 (unknown origin)
Target sequence in this assay (Q9P286 whole entry): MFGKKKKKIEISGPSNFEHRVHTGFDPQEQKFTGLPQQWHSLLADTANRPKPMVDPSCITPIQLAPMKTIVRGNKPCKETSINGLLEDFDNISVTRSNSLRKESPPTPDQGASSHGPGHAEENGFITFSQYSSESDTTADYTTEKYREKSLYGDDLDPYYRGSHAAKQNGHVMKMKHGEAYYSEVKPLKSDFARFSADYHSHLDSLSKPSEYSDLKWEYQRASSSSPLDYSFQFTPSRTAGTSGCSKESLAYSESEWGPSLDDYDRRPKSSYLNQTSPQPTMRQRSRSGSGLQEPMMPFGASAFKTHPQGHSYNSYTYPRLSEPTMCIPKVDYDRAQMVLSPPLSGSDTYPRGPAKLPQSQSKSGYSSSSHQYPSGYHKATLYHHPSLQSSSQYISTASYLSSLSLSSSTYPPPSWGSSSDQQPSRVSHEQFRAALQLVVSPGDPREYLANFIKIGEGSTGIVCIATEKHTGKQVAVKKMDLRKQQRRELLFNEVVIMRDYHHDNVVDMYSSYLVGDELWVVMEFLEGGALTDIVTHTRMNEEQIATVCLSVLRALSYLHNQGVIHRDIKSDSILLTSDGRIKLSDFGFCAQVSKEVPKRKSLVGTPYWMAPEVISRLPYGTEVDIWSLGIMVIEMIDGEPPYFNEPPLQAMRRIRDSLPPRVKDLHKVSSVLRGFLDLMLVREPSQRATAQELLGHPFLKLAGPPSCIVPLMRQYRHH

[7] = test system: MDA-MB-436; assay: Antiinvasive activity against human MDA-MB-436 cells assessed as complete wound closure at 0.1 to 50 uM after 80 hrs by matrigel assay; type: functional, cell-based
[8] = Antimigratory activity in human MDA-MB-436 cells assessed as reduction in wound density at >10 uM after 1 to 24 hrs by wound healing assay; type: functional; set-up: scale not given: the % may be the effect or the level left
Procedure, shortened: (§2)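 Monolayer of 40 000 cells per well, grown overnight, scratched with WoundMaker, washed twice with warm medium, then given medium with DMSO or compound (0.1, 1, 10, 50 μM). Relative wound density from phase-contrast time-lapse images, collected and quantified every 2 h on IncuCyte.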

[9] = molecular target: Misshapen-like kinase 1 (Homo sapiens) (UniProt Q8N4C8); assay: Inhibition of MINK1 (unknown origin) at 1 uM
[10] = Thermodynamic solubility of the compound; type: physicochemical; conditions: read-out: Therm_solubility
[11] = Apparent permeability across apical to basolateral side in MDCK cells; type: ADME, cell-based, Canis lupus familiaris; conditions: dog
[12] = molecular target: Serine/threonine-protein kinase PAK 3 (Homo sapiens, UniProt O75914); assay: Inhibition of PAK3 (unknown origin)
[13] = Cytotoxicity against human MCF10A cells harboring PIK3CA H1047R mutant cells assessed as reduction in cell viability at 10 uM after 24 to 48 hrs by Celltiter-glo luminescence assay; type: functional, MCF-10A; procedure, shortened: as §1
[14] = Plasma protein binding in human plasma; type: ADME, cell-free; conditions: read-out: PPB (converted)
[15] = molecular target: Mitogen-activated protein kinase kinase kinase kinase 5 (Homo sapiens) (UniProt Q9Y4K4); assay: Inhibition of KHS1 (unknown origin) at 1 uM
[16] = molecular target: T2, Serine/threonine-protein kinase PAK 6; assay: Inhibition of PAK6 (unknown origin) at 0.1 uM
[17] = molecular target: T4, Serine/threonine-protein kinase PAK 4 (Homo sapiens, UniProt O96013); assay: Inhibition of PAK4 (unknown origin) at 1 uM
Target sequence in this assay (O96013 whole entry, looked up): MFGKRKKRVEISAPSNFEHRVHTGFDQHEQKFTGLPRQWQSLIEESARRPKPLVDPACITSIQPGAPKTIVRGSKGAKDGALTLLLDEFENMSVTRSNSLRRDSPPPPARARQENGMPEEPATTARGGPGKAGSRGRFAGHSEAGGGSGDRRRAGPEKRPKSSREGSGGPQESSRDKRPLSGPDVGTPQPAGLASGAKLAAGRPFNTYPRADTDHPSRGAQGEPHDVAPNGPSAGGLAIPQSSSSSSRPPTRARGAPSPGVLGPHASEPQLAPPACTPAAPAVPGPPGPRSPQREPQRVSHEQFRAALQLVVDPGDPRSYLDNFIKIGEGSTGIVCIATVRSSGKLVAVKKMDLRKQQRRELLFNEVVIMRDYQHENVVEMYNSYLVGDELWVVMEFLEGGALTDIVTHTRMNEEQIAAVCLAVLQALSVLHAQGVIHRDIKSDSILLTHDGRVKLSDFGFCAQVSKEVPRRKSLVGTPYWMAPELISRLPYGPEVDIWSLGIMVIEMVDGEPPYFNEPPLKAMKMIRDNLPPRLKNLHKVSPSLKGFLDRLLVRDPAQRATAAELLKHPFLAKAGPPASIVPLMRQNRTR

[18] = Lipophilicity, log D of the compound at pH 7.4; type: physicochemical; conditions: buffer
[19] = Kinetic solubility of the compound; type: physicochemical; conditions: read-out: Kinetic_solubility
[20] = Antiinvasive activity against human MDA-MB-436 cells assessed as reduction of wound density at 1 uM after 80 hrs by matrigel assay; type: functional; set-up: scale not given: the % may be the effect or the level left
[21] = molecular target: Mitogen-activated protein kinase kinase kinase kinase 4 (Homo sapiens) (UniProt O95819); assay: Inhibition of MAP4K4 (unknown origin) at 1 uM
[22] = molecular target: Mitogen-activated protein kinase kinase kinase 14 (Homo sapiens) (UniProt Q99558); assay: Inhibition of NIK (unknown origin) at 1 uM
[23] = Antimigratory activity in human MCF10A cells harboring PIK3CA H1047R mutant assessed as reduced wound density at >10 uM after 20 hrs by wound healing assay; type: functional, MCF-10A; set-up: scale not given: the % may be the effect or the level left; procedure, shortened: as §2
[24] = molecular target: T4, Serine/threonine-protein kinase PAK 4; assay: Inhibition of PAK4 (unknown origin)
Target sequence in this assay (O96013 whole entry): as the sequence (O96013 whole entry, looked up) above

[25] = molecular target: T3, Serine/threonine-protein kinase PAK 5; assay: Inhibition of PAK5 (unknown origin) at 0.1 uM
Target sequence in this assay (Q9P286 whole entry, looked up): as the sequence (Q9P286 whole entry) above

[26] = molecular target: T4, Serine/threonine-protein kinase PAK 4; conditions: 0.1 uM
Target sequence in this assay (O96013 whole entry, looked up): as the sequence (O96013 whole entry, looked up) above

[27] = test system: MCF-10A; assay: Cytotoxicity against human MCF10A cells harboring PIK3CA H1047R mutant cells assessed as reduction in cell viability at 50 uM after 24 to 48 hrs by Celltiter-glo luminescence assay; type: functional, cell-based; procedure, shortened: as §1
[28] = molecular target: Serine/threonine-protein kinase PAK 2 (Homo sapiens, UniProt Q13177); assay: Inhibition of PAK2 (unknown origin)
Serine/threonine-protein kinase PAK 2, sequence (Q13177 whole entry): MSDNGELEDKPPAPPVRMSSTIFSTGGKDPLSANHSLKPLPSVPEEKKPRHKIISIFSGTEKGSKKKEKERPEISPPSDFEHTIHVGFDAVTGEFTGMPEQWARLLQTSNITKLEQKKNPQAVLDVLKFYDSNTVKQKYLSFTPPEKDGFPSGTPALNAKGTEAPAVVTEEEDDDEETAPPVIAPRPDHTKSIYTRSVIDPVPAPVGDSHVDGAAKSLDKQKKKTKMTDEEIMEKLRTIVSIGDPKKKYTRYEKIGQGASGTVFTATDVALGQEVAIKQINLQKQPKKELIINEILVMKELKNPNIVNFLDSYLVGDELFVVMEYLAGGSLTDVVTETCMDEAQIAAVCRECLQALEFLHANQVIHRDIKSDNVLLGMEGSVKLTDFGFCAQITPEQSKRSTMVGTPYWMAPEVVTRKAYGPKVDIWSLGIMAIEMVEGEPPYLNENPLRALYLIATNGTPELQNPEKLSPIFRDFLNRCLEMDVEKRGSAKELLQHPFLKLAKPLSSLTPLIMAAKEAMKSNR

Misshapen-like kinase 1 (Homo sapiens), sequence (Q8N4C8 whole entry, looked up): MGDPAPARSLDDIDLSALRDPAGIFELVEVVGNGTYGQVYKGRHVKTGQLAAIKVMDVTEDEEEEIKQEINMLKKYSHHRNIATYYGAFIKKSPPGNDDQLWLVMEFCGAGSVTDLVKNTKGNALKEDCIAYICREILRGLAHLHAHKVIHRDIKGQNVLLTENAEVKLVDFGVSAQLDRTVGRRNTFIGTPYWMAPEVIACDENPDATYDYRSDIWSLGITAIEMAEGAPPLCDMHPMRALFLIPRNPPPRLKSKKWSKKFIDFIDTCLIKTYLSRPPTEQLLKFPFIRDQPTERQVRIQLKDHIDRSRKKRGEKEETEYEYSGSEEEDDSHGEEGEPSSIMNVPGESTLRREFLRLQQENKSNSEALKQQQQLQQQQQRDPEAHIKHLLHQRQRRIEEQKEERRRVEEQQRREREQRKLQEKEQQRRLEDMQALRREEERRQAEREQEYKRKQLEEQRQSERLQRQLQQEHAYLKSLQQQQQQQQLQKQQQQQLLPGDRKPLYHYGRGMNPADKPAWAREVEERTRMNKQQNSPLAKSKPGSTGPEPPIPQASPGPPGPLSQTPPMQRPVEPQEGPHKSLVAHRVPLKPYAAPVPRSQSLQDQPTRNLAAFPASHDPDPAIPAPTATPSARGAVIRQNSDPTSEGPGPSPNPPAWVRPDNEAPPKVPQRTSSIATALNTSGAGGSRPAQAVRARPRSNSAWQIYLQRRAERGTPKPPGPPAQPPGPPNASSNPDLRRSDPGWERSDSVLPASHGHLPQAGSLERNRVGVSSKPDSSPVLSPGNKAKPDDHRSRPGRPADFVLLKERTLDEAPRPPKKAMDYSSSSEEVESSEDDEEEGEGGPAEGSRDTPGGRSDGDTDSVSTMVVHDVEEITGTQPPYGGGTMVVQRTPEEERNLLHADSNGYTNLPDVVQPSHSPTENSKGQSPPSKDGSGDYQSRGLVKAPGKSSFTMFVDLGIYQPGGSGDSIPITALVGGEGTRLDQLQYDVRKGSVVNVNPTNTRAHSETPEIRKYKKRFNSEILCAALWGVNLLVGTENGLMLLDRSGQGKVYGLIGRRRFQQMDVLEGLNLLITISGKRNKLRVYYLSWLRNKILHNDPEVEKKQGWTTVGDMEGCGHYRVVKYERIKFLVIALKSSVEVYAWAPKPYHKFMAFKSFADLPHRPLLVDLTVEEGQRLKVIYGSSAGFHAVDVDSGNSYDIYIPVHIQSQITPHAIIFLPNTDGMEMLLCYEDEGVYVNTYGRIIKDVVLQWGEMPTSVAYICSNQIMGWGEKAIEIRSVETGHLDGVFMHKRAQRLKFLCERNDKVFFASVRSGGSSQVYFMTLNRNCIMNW
Mitogen-activated protein kinase kinase kinase 14 (Homo sapiens), sequence (Q99558 whole entry, looked up): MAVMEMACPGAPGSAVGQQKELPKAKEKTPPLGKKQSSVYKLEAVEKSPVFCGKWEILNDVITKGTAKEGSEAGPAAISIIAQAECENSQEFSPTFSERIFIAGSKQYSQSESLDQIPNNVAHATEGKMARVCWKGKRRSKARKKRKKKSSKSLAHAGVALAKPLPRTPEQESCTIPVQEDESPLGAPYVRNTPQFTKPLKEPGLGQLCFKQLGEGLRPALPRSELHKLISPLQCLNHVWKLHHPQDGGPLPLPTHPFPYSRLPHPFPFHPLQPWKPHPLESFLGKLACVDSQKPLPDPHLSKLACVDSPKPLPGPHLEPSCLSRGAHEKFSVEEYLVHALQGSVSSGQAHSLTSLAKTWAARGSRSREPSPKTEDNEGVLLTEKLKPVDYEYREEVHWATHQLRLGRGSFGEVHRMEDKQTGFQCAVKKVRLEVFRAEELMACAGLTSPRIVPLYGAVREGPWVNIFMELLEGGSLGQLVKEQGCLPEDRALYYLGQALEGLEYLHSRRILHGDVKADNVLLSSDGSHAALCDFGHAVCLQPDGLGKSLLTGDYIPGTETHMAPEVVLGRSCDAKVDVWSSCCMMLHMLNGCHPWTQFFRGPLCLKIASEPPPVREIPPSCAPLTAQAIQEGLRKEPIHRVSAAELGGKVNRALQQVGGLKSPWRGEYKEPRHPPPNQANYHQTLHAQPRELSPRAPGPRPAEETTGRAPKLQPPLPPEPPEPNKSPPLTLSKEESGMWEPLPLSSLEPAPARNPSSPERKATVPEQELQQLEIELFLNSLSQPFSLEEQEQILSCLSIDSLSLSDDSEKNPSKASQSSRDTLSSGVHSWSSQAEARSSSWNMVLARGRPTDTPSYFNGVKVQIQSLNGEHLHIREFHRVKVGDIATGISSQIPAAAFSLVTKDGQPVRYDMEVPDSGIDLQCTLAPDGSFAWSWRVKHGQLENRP
Serine/threonine-protein kinase PAK 3, sequence (O75914 whole entry): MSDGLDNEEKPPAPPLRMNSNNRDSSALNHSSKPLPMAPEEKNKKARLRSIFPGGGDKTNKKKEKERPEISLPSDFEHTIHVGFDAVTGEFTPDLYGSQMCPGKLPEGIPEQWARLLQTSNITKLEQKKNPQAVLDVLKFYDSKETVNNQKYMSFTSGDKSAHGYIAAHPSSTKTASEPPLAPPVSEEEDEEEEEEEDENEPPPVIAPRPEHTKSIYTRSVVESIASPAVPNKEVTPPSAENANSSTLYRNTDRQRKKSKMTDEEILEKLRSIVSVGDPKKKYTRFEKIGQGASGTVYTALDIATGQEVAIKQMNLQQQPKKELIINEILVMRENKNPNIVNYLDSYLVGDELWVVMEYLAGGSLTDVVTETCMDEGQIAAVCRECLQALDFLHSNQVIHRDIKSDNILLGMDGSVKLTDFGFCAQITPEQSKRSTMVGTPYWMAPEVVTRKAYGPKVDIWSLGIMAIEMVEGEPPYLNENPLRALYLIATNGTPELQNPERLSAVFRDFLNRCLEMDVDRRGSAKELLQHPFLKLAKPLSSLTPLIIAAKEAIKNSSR

## COCCNc1nc2ccc(C#CC3(O)CCCCC3)cc2n1-c1ccnc(N)n1
[1]
  inhibition: -1%
[2]
  Activity: Active
[3]
  IC50: 36 nM
[4]
  Activity: Active
[5]
  Activity: Dose-dependent effect
[6]
  IC50: 126 nM
[7]
  Activity: inactive
[8]
  Activity: 50%
[9]
  inhibition: 5%
[10]
  solubility thermodynamic: 6.3 µM (≈ 2.56 µg/mL)
[11]
  Papp A→B: 22.2 ×10⁻⁶ cm/s
[12]
  IC50: > 10000 nM
[13]
  Activity: 50%
[14]
  fraction unbound: 0.04
[15]
  inhibition: 14%
[16]
  inhibition: > 60%
[17]
  inhibition: 100%
[18]
  logD: 3.6
[19]
  solubility kinetic: 30 µM (≈ 12.2 µg/mL)
[20]
  Activity: 50%
[21]
  inhibition: -4%
[22]
  inhibition: 46%
[23]
  Activity: 50%
[24]
  IC50: 7.5 nM
[25]
  inhibition: > 60%
[26]
  inhibition: > 60%
[27]
  Activity: Active
[28]
  IC50: 970 nM
